Data set [1] deals with Mus musculus. As to the kind of experiment: Antialzheimer activity in ICR mouse model of scopolamine-induced cognitive deficit assessed as reduction scopolamine-induced error times at 10 to 30 mg/kg, po treated for 1 hr followed by scopolamine challenge for 30 mins by step-down passive avoidance test. Type of data set: functional, organism-based. The essentials: (§1)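 ICR mice, six weeks old, 18-22 g, either sex, n = 15/group. […] Step-down test used foot shock of 20 V, 0.5 mA, 2 s, with a training trial and a test 24 h later. Read-outs were latency to first step-down and number of shocks in 5 min. Mean ± SEM.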

The nature of data set [2]: Acute toxicity ICR mouse assessed as induction of abnormal behavior at 0 to 1000 mg/kg, po measured up to 14 days. Type of data set: organism-based. As to conditions: in vivo, 336 h. The method, boiled down:
(§2)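 Male ICR mice (22 days, 20–22 g), n = 5 per group, chow and water ad libitum, 12 h light/dark cycle. Single oral dose of 0, 100, 200, 500 or 1000 mg/kg in 0.5% CMC-Na. Observed continuously for the first 4 h, intermittently over the next 24 h, then occasionally to 14 days. Euthanized on day 14.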

A short description of data set [3]: Cmax in ICR mouse at 30 mg/kg, po measured upto 48 hrs by LCMS/MS method. As to conditions: in vivo. Also on record: dose 30 mg/kg, route oral. Type of data set: ADME, organism-based.
In data set [4] the test system is BuChE. As to the kind of experiment: Selectivity index, ratio of CC50 for human SH-SY5Y cells IC50 for mouse plasma BuChE. Format: toxicity. The essentials:
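SI is CC50 in SH-SY5Y divided by BuChE IC50. […] For IC50, mouse plasma BuChE was preincubated 30 min at 37 °C with DTNB and compound in 0.05 M PBS pH 8.0. Butyrylthiocholine iodide was added and A412 read; IC50 taken from log concentration–inhibition curves.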

The target of data set [5] is T1, Acetylcholinesterase (Mus musculus) (UniProt P21836).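 Also: enzyme taken from mouse brain, acetylthiocholine iodide as the substrate, read after 30 min with the Ellman method.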
T1 sequence (whole entry): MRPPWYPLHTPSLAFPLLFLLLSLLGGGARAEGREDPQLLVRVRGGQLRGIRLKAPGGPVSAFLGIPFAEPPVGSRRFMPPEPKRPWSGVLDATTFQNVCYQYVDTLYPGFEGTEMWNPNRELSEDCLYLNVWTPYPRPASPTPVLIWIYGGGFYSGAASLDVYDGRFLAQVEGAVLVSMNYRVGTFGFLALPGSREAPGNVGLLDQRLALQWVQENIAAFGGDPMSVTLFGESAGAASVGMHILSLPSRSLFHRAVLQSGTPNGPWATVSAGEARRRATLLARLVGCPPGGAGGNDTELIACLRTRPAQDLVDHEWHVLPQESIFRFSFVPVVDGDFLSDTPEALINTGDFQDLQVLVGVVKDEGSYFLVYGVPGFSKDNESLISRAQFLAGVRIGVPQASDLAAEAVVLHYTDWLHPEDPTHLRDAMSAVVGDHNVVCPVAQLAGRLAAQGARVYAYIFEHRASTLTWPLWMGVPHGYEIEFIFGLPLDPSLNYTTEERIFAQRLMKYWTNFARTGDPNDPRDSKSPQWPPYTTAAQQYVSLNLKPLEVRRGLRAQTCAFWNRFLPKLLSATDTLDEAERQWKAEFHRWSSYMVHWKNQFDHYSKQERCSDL
To be noted: at 10 µM.

A short description of data set [6]: Acute toxicity ICR mouse assessed as effect on drinking behavior at 0 to 1000 mg/kg, po measured up to 14 days. Format: organism-based. As to conditions: in vivo, 336 h. The method, boiled down: as §2
Data set [7] deals with T2, Histamine H3 receptor (Homo sapiens, UniProt Q9Y5N1). As to the kind of experiment: Inhibition of human H3R expressed in methylhistamine-induced human H3-bla U2OS cells at 10 uM incubated for 30 mins by beta-lactamase complementation technology relative to control. Type of data set: cell-based.
Data set [8] has as its system BV-2. Kind of data set: Antiinflammatory activity in mouse BV2 cells assessed as reduction in LPS-induced TNF-alpha production at 10 uM pretreated for 1 hr followed by LPS challenge and measured after 24 hrs by ELISA assay. Type of data set: functional, cell-based.
Data set [9] concerns BV-2. Kind of data set: Cytotoxicity activity in mouse BV2 cells assessed as reduction in cell viability up to 100 uM measured after 72 hrs incubation by MTT assay. Type of data set: cell-based. To be noted: bv-2, 72 h.
Data set [10] in a line: Acute toxicity ICR mouse assessed as mortality at 0 to 1000 mg/kg, po measured up to 14 days. Type of data set: organism-based. To be noted: in vivo, 336 h. The method, boiled down: as §2
Data set [11] has as its system Mus musculus. As to the kind of experiment: Effect on latency time in ICR mouse model of scopolamine-induced cognitive deficit during training stage at 10 to 30 mg/kg, po treated for 1 hr followed by scopolamine challenge for 30 mins by step-down passive avoidance test. Format: ADME, organism-based. As to conditions: in vivo. The essentials:
as §1

Data set [12] deals with T2, Histamine H3 receptor. As to the kind of experiment: Inhibition of human H3R expressed in methylhistamine-induced human H3-bla U2OS cells incubated for 30 mins by beta-lactamase complementation technology. Type of data set: cell-based. To be noted: read-out: IC50. The essentials: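 H3-bla U2OS cells co-express human H3R-Gal4-VP16 (TEV site) and β-arrestin/TEV protease with a UAS-β-lactamase reporter. IC50 came from log concentration-inhibition curves. Triplicates, three independent experiments.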

Data set [13] deals with Mus musculus. As to the kind of experiment: Effect on error times in ICR mouse model of scopolamine-induced cognitive deficit during training stage at 10 to 30 mg/kg, po treated for 1 hr followed by scopolamine challenge for 30 mins by step-down passive avoidance test. Format: ADME, organism-based. To be noted: in vivo. The method, boiled down:
as §1

Molecules are shown by their SMILES. Activity calls are given as the source filed them. The rule behind the calls is not given here.

The values that follow come from ChEMBL document CHEMBL4433203, “Design, synthesis, and evaluation of isoflavone analogs as multifunctional agents for the treatment of Alzheimer's disease” (Eur J Med Chem, 2019).

T2 sequence (Q9Y5N1 whole entry): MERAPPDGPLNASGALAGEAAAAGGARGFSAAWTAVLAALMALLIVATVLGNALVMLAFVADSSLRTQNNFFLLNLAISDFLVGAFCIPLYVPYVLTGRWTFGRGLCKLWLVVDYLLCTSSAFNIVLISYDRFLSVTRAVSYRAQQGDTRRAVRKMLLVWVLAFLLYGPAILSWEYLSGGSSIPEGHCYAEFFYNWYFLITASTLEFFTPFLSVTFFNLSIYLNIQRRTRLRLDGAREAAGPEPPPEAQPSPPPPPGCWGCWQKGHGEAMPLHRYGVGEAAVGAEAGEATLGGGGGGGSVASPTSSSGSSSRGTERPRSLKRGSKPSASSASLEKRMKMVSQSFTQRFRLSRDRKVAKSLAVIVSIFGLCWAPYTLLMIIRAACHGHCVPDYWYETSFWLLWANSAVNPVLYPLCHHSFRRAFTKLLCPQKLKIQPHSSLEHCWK

Consider `CCN(C)CCCCOc1ccc2c(=O)c(-c3ccc(OCCN4CCCCC4)cc3)coc2c1`, for which the Activity entry was “Dose-dependent effect” in data set [1]; “Non-Toxic” in data set [2]; “Non-Toxic” in [6]; “Non-Toxic” in data set [9]; “Non-Toxic” in [10]; “Non-Toxic” in data set [11]. Moreover, the Activity entry in data set [13] is on record as “Non-Toxic”. The Cmax in data set [3] came out at 52 ng/mL. The selectivity ratio in data set [4] is above 34.6. Besides, the inhibition in data set [5] was found to be 92.8%; in [7], 75.2%. Moreover, the result in [8] was Active. Also, in [12], the concentration for half-maximal inhibition (IC50) worked out at 0.27 µM.
